Test results from ChEMBL document CHEMBL1268931, “Tailored α-methylene-γ-butyrolactones and their effects on growth suppression in pancreatic carcinoma cells” (Bioorg Med Chem Lett, 2010).

Experiments:
MIA PaCa-2 [1] = test: Cytotoxicity against human MIAPaCa2 cells assessed as cell growth at 10 uM after 72 hrs by MTT assay relative to untreated control; format: functional; conditions: MIA PaCa-2, 72 h, read-out: Activity
Procedure, shortened: (§1)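 After 72 h of exposure, growth was read with MTS (CellTiter 96 AQueous One) colorimetric reagent as percent of control-treated cells (100%). Mean of at least two independent experiments run in triplicate.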

BXPC-3 [2] = test: Cytotoxicity against human BxPC3 cells assessed as cell growth at 10 uM after 72 hrs by MTT assay relative to untreated control; format: functional; conditions: BXPC-3, 72 h, read-out: Activity; procedure, shortened: as §1
PANC-1 [3] = test: Cytotoxicity against human PANC1 cells assessed as cell growth at 10 uM after 72 hrs by MTT assay relative to untreated control; format: functional; conditions: PANC-1, 72 h, read-out: Activity; procedure, shortened: as §1
PANC-1 [4] = test: Cytotoxicity against human PANC1 cells assessed as cell growth at 1 uM after 72 hrs by MTT assay relative to untreated control; format: functional; conditions: PANC-1, 72 h, read-out: Activity; procedure, shortened: as §1
[5] = Toxicity against human normal Hematopoietic Progenitor Cells isolated from human cord blood at 1 uM after 18 hrs by MTT assay relative to untreated control
BXPC-3 [6] = test: Cytotoxicity against human BxPC3 cells assessed as cell growth at 1 uM after 72 hrs by MTT assay relative to untreated control; format: functional; conditions: BXPC-3, 72 h, read-out: Activity; procedure, shortened: as §1
MIA PaCa-2 [7] = test: Cytotoxicity against human MIAPaCa2 cells assessed as cell growth at 1 uM after 72 hrs by MTT assay relative to untreated control; format: functional; conditions: MIA PaCa-2, 72 h, read-out: Activity; procedure, shortened: as §1

SMILES | growth at 10 µM (MIA PaCa-2 [1]) [%] | growth at 10 µM (BXPC-3 [2]) [%] | growth at 10 µM (PANC-1 [3]) [%] | growth at 1 µM (PANC-1 [4]) [%] | Activity [5] | growth at 1 µM (BXPC-3 [6]) [%] | growth at 1 µM (MIA PaCa-2 [7]) [%]
C=C1C(=O)OCC1c1ccccc1 (stereo not given) | 14 | 40 | 31 | – | – | – | –
C/C1=C\CC[C@@]2(C)O[C@@H]2[C@H]2OC(=O)C(CN(C)C)[C@@H]2CC1 (stereo not given in full) [DIMETHYLAMINOPARTHENOLIDE] | 2 | 7 | 17 | 117 | Non-toxic | 92 | 73
C/C=C1\C(=O)O[C@@H](c2ccc([N+](=O)[O-])cc2)[C@H]1C (relative stereo) | 110 | 117 | 106 | – | – | – | –
C=C1CC(c2ccccc2)OC1=O (stereo not given) | 106 | 136 | 135 | – | – | – | –
C=C1C(=O)O[C@@H](c2ccc3ccccc3c2)[C@H]1c1ccccc1 (relative stereo) | 6 | 1 | 33 | 98 | – | 104 | 125
C=C1C(=O)O[C@@H](c2c(F)c(F)c(F)c(F)c2F)[C@H]1C (relative stereo) | 53 | 89 | 70 | 86 | – | 98 | 120
C=C1C(=O)O[C@H](c2ccc(C)cc2)[C@H]1c1ccccc1 (relative stereo) | 2 | 0 | 0 | 105 | Non-toxic | 67 | 26
C=C1C(=O)O[C@@H](c2ccc(OC)cc2)[C@H]1C (relative stereo) | 9 | 13 | 32 | 130 | – | 128 | 109
C=C1C(=O)O[C@@H](c2ccccc2)[C@H]1c1ccccc1 (relative stereo) | 3 | 8 | 38 | 108 | – | 51 | 32
C=C1C(=O)O[C@@H]2C3O[C@]3(C)CC/C=C(\C)CC[C@@H]12 (stereo not given in full) | 3 | 6 | 12 | 132 | – | 92 | 78
C/C=C1\C(=O)O[C@H](c2ccc(OC)cc2)[C@H]1C (relative stereo) | 124 | 179 | 139 | – | – | – | –
C=C1C(=O)O[C@H](c2ccc(C(F)(F)F)cc2)[C@H]1c1ccccc1 (relative stereo) | 5 | 13 | 33 | 152 | – | 138 | 142
C=C1C(=O)O[C@H](c2ccc3ccccc3c2)[C@H]1c1ccccc1 (relative stereo) | 3 | 1 | 13 | 53 | Non-toxic | 60 | 29
C=C1C(=O)O[C@H](c2ccccc2)[C@H]1c1ccccc1 (relative stereo) | 1 | 1 | 1 | 116 | Non-toxic | 86 | 30
C=C1C(=O)O[C@@H](c2ccccc2)[C@H]1C (relative stereo) | 14 | 41 | 62 | 143 | – | 98 | 114
C=C1C(=O)O[C@@H](C(C)C)[C@H]1C (relative stereo) | 143 | 153 | 119 | – | – | – | –
C=C1C(=O)O[C@H](c2ccc(OC)cc2)[C@H]1c1ccccc1 (relative stereo) | 0 | 0 | 0 | 80 | – | 73 | 54
C=C1C(=O)O[C@@H](C2CCCCC2)[C@H]1c1ccccc1 (relative stereo) | 81 | 95 | 104 | – | – | – | –
C=C1C(=O)O[C@H](c2ccc3ccccc3c2)[C@H]1C (relative stereo) | 4 | 27 | 22 | 139 | – | 113 | 74
